pIC50, pKi: −log10 of the molar value.
How the values were obtained:
COLO 205 = experiment: Cytotoxicity against human COLO205 cells after 48 hrs by MTT assay; assay type: functional, cell-based; conditions: COLO 205, 48 h
Procedure, shortened: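 Colo205 cells grown in RPMI 1640 with 10% fetal calf serum and 1% Pen-Strep at 5% CO₂, seeded at 2 × 10⁴ cells/well 24 h before treatment. Dosing used conditioned medium carrying about 100 ng/mL sPLA₂ IIA. Exposure was 24 h, then a wash and 48 h in complete medium before MTT. Reported as mean ± SD, n = 3 or more.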

[1] = Cytotoxicity against human MT3 cells after 48 hrs by MTT assay; assay type: functional, cell-based; conditions: MT-3, 48 h
Procedure, shortened: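 MT-3 breast cancer cells grown in RPMI 1640 with 10% fetal calf serum and 1% Pen-Strep at 5% CO₂, plated at 1 × 10⁴ cells/well 24 h ahead. Retinoids were given in DMSO/water, final DMSO ≤0.5%. Exposure was 24 h, then a wash and 48 h in complete medium before MTT. Mean ± SD, n = 3.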

HT-29 [2] = experiment: Cytotoxicity against human HT-29 cells after 48 hrs by MTT assay; assay type: functional, cell-based; conditions: HT-29, 48 h
Procedure, shortened: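 HT-29 cells grown in McCoy's 5A with 10% fetal calf serum and 1% Pen-Strep, seeded at 1 × 10⁴ cells/well 24 h before dosing. Tested with or without snake (Agkistrodon piscivorus piscivorus) venom sPLA₂ at 5 nM final. Exposure was 24 h, then a wash and 48 h in complete medium before MTT viability. Mean ± SD, n = 3 or more.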

[3] = Stability assessed as compound degradation after 48 hrs by MALDI-TOF MS analysis in presence of Agkistrodon piscivorus piscivorus venom sPLA2; assay type: ADME
Procedure, shortened: (§1)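 Incubated with purified snake venom sPLA₂ at 37 °C, stirred and shielded from light, for 48 h. Extracts mixed with DHB matrix (DPPG included) and analysed by MALDI-TOF MS for remaining prodrug.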

HT-29 [4] = experiment: Cytotoxicity against human HT-29 cells after 48 hrs by MTT assay in presence of Agkistrodon piscivorus piscivorus venom sPLA2; assay type: functional, cell-based; conditions: HT-29, 48 h
Procedure, shortened: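 HT-29 cells (McCoy's 5A, 10% fetal calf serum) plated at 1 × 10⁴ cells/well 24 h before dosing. Liposomal prodrugs diluted in PBS, lipid concentration set by phosphorus analysis; snake venom sPLA₂ added to a final 5 nM. Cells exposed for 24 h, washed, then kept in complete medium another 48 h. Viability read by MTT, mean ± SD, n ≥ 3.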

[5] = Inhibition of sPLA2 from Naja mossambica mossambica by fluorescence technique
[6] = Stability assessed as compound degradation after 48 hrs by MALDI-TOF MS analysis in presence of Naja mossambica mossambica venom sPLA2; assay type: ADME; procedure, shortened: as §1

Row | Compound | pIC50 (COLO 205) | pIC50 [1] | pIC50 (HT-29 [2]) | Stability [3] | pIC50 (HT-29 [4]) | pIC50 [5] | pKi [5] | Stability [6]
1 | CCCCCCCCc1ccc(-c2ccc(C(=O)O)cc2)cc1 | < 3.70 | 4.29 | < 3.70 |  |  |  |  | 
2 | CCCCCCCCCCCCCCCCCCOC[C@H](COP(=O)([O-])OC[C@@H](O)CO)OC(=O)CCCCCOC(=O)/C=C(C)/C=C/C=C(C)/C=C/C1=C(C)CCCC1(C)C.[Na+] | 4.80 |  | < 3.70 | Unstable | 5.15 |  |  | 
3 | CC1=C(/C=C/C(C)=C/C=C/C(C)=C/C(=O)O)C(C)(C)CCC1 [TRETINOIN] | 4.43 | 4.52 | 5.37 |  |  | 4.82 | 4.96 | 
4 | CCCCCCCCCCCCCCCCCC(=O)OC[C@@H](O)COP(=O)(O)OCC(O)CO (some centres not stated) | 4.66 |  | 5.15 |  |  |  |  | 
5 | CCCCCCCCCCCCCCCCCCOC[C@H](COP(=O)([O-])OC[C@@H](O)CO)OC(=O)CCCCCOC(=O)c1ccc(-c2ccc(CCCCCCCC)cc2)cc1.[Na+] | 5.15 |  | < 3.70 | Unstable | 5.52 |  |  | Unstable
6 | CCCCCCCCc1ccc(-c2ccc(C(=O)OCCCCCC(=O)O)cc2)cc1 | 3.90 | 4.85 | < 3.70 |  |  |  |  | 
7 | CCCCCCCCCCCCCCCCCC(=O)O [STEARIC ACID] | < 3.70 |  | < 3.70 |  |  |  |  | 
8 | CCCCCCCCCCCCCCCCCC(=O)OC[C@H](COP(=O)(O)OC[C@H](O)CO)OC(=O)CCCCCCCCCCCCCCCCC | 4.27 |  | < 3.70 |  | 4.60 |  |  | 
9 | CCCCCCCCCCCCCCCCCC(=O)OC[C@H](COP(=O)([O-])OC[C@@H](O)CO)OC(=O)CCCCCOC(=O)/C=C(C)/C=C/C=C(C)/C=C/C1=C(C)CCCC1(C)C.[Na+] | 4.92 |  | < 3.70 | Unstable | 5.22 |  |  | Unstable
10 | CCCCCCCCCCCCCCCCCCOC[C@H](COP(=O)(O)OC[C@H](O)CO)OC(=O)CCCCCCCCCCCCCCCCC | 4.48 |  | < 3.70 |  | 5.05 |  |  | 
11 | CC1=C(/C=C/C(C)=C/C=C/C(C)=C/C(=O)OCCCCCC(=O)O)C(C)(C)CCC1 | 4.77 | 4.77 | 5.44 |  |  | 5.10 | 5.22 | 
12 | CCCCCCCCCCCCCCCCCCOC[C@@H](O)COP(=O)(O)OC[C@@H](O)CO | 4.60 |  | 4.96 |  |  |  |  | 
13 | CCCCCCCCCCCCCCCCCC(=O)OC[C@H](COP(=O)([O-])OC[C@@H](O)CO)OC(=O)CCCCCOC(=O)c1ccc(-c2ccc(CCCCCCCC)cc2)cc1.[Na+] | 4.72 |  | < 3.70 | Unstable | 5.10 |  |  | Unstable

From ChEMBL document CHEMBL1157134, “Liposomal formulation of retinoids designed for enzyme triggered release” (J Med Chem, 2010)
